# Test results published in PubChem BioAssay.
# Active and inactive are the calls of the source.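 Rule for the calls, unless noted: active = inhibition at or above 50% at 10 µM; inactive = inhibition below 50%.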
# Legend:
# [1] = inhibitors of TNFa-induced NFkB p65 translocation, primary screen, imaging, HUVEC, MLSMR starter and 10KST1 sets (AID 438;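 active = inhibition above 20% together with a positive visual image hit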;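 note: compound added about 3h40 before a 20 min TNFalpha stimulation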;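 for inhibition: signal is the nuclear over cytoplasmic p65 intensity ratio per well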); details: HUVEC TNFa-induced p65 nuclear translocation; cell count: measured here: nuclei count (cytotoxicity indicator), at 2.08 µM; inhibition: at 2 µM, stronger effect = higher value, 0% TNFa-plus-vehicle, 100% no-TNFa wells
# [2] = inhibitors of mutant huntingtin aggregation, primary screen, imaging, exon1htt(103Q)mCFP cells, high-content imaging (AID 483;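 active = visual image review flags a hit and inhibition of aggregation exceeds 20%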;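 note: compound exposure lasted 3 days before fixation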;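 for nuclei count: percent of the per-plate median nuclei count of sample wells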); details: exon1htt(103Q)mCFP cell line, aggregate imaging, at 2 µM; inhibition of aggregation: stronger effect = higher value; nuclei count: measured here: cell count, toxicity
# [3] = inhibitors of E-selectin induction by TNFa, primary screen, imaging, HUVEC, immunofluorescence, MLSMR starter and 10KST1 sets (AID 487;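 active = visually confirmed hit in the image check and inhibition above 20%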;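 for inhibition: signal is fraction of cell area covered by stained E-selectin grains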;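 for nuclei count: 100% = median nuclei count of all wells on the same plate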); details: HUVEC TNFalpha-induced E-selectin immunofluorescence imaging, at 2 µM; inhibition: stronger effect = higher value; nuclei count: measured here: cell number, toxicity
# [4] = target: Voltage-gated potassium channel subunit beta-2 (Rattus norvegicus) (UniProt P62483); assay: KvBeta enzyme negative modulators, primary screen, biochemical, NADPH fluorescence (AID 622;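 active = fluorescence slope higher than the sample average by over 3 SD, cut at about -0.22 in these data, passing the limit was not always enough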;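 note: slope of raw intensity against log time taken from 70 to 1610 s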); details: recombinant KvBeta, 4-cyanobenzaldehyde reduction, at 10 µM, stronger effect = higher value
# Sequence of Voltage-gated potassium channel subunit beta-2 (Rattus norvegicus) (P62483 whole entry, looked up): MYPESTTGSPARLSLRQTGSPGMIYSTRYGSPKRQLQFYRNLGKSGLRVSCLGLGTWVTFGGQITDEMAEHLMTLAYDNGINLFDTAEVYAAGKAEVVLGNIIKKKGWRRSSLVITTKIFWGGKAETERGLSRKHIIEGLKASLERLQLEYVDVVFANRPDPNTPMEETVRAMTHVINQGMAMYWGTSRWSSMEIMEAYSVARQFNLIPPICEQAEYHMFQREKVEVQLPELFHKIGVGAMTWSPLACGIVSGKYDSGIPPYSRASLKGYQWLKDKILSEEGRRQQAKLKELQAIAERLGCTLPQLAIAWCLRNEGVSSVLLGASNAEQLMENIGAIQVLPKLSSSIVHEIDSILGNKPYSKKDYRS
# [5] = target: Voltage-gated potassium channel subunit beta-2 (Rattus norvegicus) (UniProt P62483); assay: KvBeta positive modulators, primary screen, biochemical, NADPH fluorescence (AID 623;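 active = NADPH fluorescence slope more negative than the mean of all samples by about 3 SD, 99.7% confidence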;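 note: fluorescence intensity change per second fitted from 20 to 320 s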); details: Recombinant KvBeta, NADPH fluorescence decrease slope, 10 min; at 10 µM; stronger effect = lower value
# [6] = target: Muscarinic acetylcholine receptor M4 (Homo sapiens) (UniProt P08173); assay: compounds altering M4/GIRK thallium flux, either direction, primary screen, M4 allosteric agonist project, cell-based, HEK293 M4/GIRK, BTC-AM (AID 625;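 active = fluorescence slope after compound addition differing from the mean of all tested samples at 99.7% confidence, mostly higher but some lower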;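 note: thallium influx through GIRK channels coupled to M4 in HEK293 cells with BTC-AM dye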); details: at 10 µM, actives lie on both sides
# Sequence of Muscarinic acetylcholine receptor M4 (Homo sapiens) (P08173 whole entry, looked up): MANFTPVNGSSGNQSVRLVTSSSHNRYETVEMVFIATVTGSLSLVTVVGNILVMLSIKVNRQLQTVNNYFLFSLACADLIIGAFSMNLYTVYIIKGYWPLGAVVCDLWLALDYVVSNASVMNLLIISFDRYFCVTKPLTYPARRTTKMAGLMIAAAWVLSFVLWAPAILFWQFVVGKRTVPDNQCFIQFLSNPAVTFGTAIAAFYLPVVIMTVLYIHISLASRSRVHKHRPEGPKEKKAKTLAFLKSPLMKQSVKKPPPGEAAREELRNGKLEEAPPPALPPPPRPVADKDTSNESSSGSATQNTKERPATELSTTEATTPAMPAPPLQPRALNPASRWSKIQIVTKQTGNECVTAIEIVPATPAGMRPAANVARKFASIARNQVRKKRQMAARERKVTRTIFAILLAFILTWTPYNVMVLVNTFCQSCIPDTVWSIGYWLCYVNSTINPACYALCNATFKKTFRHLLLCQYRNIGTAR
# Summary of the method: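 Assay system: HEK293 cells with M4 receptor and GIRK channels / Controls: carbachol and DMSO controls / Schedule: 1 h dye loading, 2 min kinetic read / Technique: kinetic fluorescence with BTC-AM dye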
# [7] = inhibitors of Sendai virus-induced IRF3 signaling, primary screen, TLR/RLR signaling modifier project, cell-based, Sendai virus stimulus, luciferase, 10K MLSCN set (AID 602276); details: HEK293 RL24 IRF3 luciferase reporter, at 10 µM, stronger effect = higher value;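 note: firefly luciferase from ISG56 promoter only with Renilla not read in this screen; 0% = Sendai virus plus DMSO and 100% = medium plus DMSO without virus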
# [8] = inhibitors of poly I:C-induced TLR3 signaling, primary screen, cell-based, poly I:C stimulus, luciferase, 10K MLSCN set (AID 602277;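 active = inhibition of the reporter signal at or above 50%; inactive = inhibition below 50%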); details: HEK293-TLR3 RL24 IRF3 luciferase reporter, at 10 µM, stronger effect = higher value
smiles,measurement,setting,value
CN(C)c1cccc(N=C2C=C(N3CCOCC3)CC(C)(C)C2)c1,cell count,[1],473
same,inhibition,[1],2.4% (inactive)
same,inhibition of aggregation,[2],8.4% (inactive)
same,nuclei count,[2],86.3%
same,inhibition,[3],-54.6% (inactive)
same,nuclei count,[3],116%
same,fluorescence slope,[4],-0.55 (inactive)
same,NADPH fluorescence slope,[5],-1.9e-05 (inactive)
same,fluorescence slope,[6],0.00498 (inactive)
same,inhibition,[7],-0.858% (inactive)
same,inhibition,[8],16.5% (inactive)
CC(C)(C)c1ccccc1NC(=O)c1cccnc1,cell count,[1],224
same,inhibition,[1],-5.6% (inactive)
same,inhibition of aggregation,[2],28.5% (inactive)
same,nuclei count,[2],91.8%
same,inhibition,[3],-81.8% (inactive)
same,nuclei count,[3],89.7%
same,fluorescence slope,[4],-0.533 (inactive)
same,NADPH fluorescence slope,[5],-2.2e-05 (inactive)
same,fluorescence slope,[6],0.00439 (inactive)
same,inhibition,[7],15.7% (inactive)
same,inhibition,[8],19.9% (inactive)
Cc1ccc2[nH]c(=O)c(CN(CCc3ccccc3)Cc3nnnn3CC3CCCO3)cc2c1 (centres undefined),cell count,[1],676
same,inhibition,[1],-10.2% (inactive)
same,inhibition of aggregation,[2],0.9% (inactive)
same,nuclei count,[2],105%
same,inhibition,[3],75.6% (active)
same,nuclei count,[3],112%
same,fluorescence slope,[4],-0.498 (inactive)
same,NADPH fluorescence slope,[5],-7e-06 (inactive)
same,fluorescence slope,[6],0.00636 (inactive)
same,inhibition,[7],-7.83% (inactive)
same,inhibition,[8],-6.03% (inactive)
CCCCOc1ccc(NC(=O)Cn2c(=O)ccc3c(C)cc(C)nc32)cc1,cell count,[1],400
same,inhibition,[1],5.6% (inactive)
same,inhibition of aggregation,[2],11.8% (inactive)
same,nuclei count,[2],88.5%
same,inhibition,[3],-342% (inactive)
same,nuclei count,[3],149%
same,fluorescence slope,[4],-0.565 (inactive)
same,NADPH fluorescence slope,[5],8.6e-06 (inactive)
same,fluorescence slope,[6],0.0062 (inactive)
same,inhibition,[7],15.2% (inactive)
same,inhibition,[8],20.7% (inactive)
O=C(CN1C(=O)COc2ccccc21)NCCCN1CCc2ccccc2C1,cell count,[1],698
same,inhibition,[1],-5.4% (inactive)
same,inhibition of aggregation,[2],-7.3% (inactive)
same,nuclei count,[2],106%
same,inhibition,[3],-13.4% (inactive)
same,nuclei count,[3],106%
same,fluorescence slope,[4],-0.625 (inactive)
same,NADPH fluorescence slope,[5],1.2e-05 (inactive)
same,fluorescence slope,[6],0.00746 (inactive)
same,inhibition,[7],11.3% (inactive)
same,inhibition,[8],33.1% (inactive)
COc1ccc(NC(=O)Cn2nnc(-c3ccccc3N)n2)cc1OC,cell count,[1],656
same,inhibition,[1],-6.1% (inactive)
same,inhibition of aggregation,[2],19.9% (inactive)
same,nuclei count,[2],100%
same,inhibition,[3],-51.2% (inactive)
same,nuclei count,[3],121%
same,fluorescence slope,[4],-0.595 (inactive)
same,NADPH fluorescence slope,[5],1e-05 (inactive)
same,fluorescence slope,[6],0.00531 (inactive)
same,inhibition,[7],17.6% (inactive)
same,inhibition,[8],14.6% (inactive)
CCn1ncc(C2=NOC(C(=O)N3CCC(C(N)=O)CC3)C2)c1C (centres undefined),cell count,[1],846
same,inhibition,[1],-7.8% (inactive)
same,inhibition of aggregation,[2],-19.8% (inactive)
same,nuclei count,[2],105%
same,inhibition,[3],-117% (inactive)
same,nuclei count,[3],109%
same,fluorescence slope,[4],-0.47 (inactive)
same,NADPH fluorescence slope,[5],3.7e-05 (inactive)
same,fluorescence slope,[6],0.00576 (inactive)
same,inhibition,[7],-11.4% (inactive)
same,inhibition,[8],-7.82% (inactive)
c1ccc(-c2n[nH]c3ccccc23)cc1,cell count,[1],708
same,inhibition,[1],-3% (inactive)
same,inhibition of aggregation,[2],13.9% (inactive)
same,nuclei count,[2],116%
same,inhibition,[3],-13.1% (inactive)
same,nuclei count,[3],106%
same,fluorescence slope,[4],-0.55 (inactive)
same,NADPH fluorescence slope,[5],-5.6e-05 (inactive)
same,fluorescence slope,[6],0.00778 (inactive)
same,inhibition,[7],-14% (inactive)
same,inhibition,[8],-30% (inactive)
CCOc1ccc2c(c1)sc1nc(C(=O)OC)cc(=O)n12,cell count,[1],432
same,inhibition,[1],7.5% (inactive)
same,inhibition of aggregation,[2],-10.2% (inactive)
same,nuclei count,[2],109%
same,inhibition,[3],-0.5% (inactive)
same,nuclei count,[3],108%
same,fluorescence slope,[4],-0.175 (inactive)
same,NADPH fluorescence slope,[5],-1.7e-05 (inactive)
same,fluorescence slope,[6],0.00476 (inactive)
same,inhibition,[7],13.7% (inactive)
same,inhibition,[8],19.3% (inactive)
Cc1oc(-c2ccccc2)cc1C(N)=O,cell count,[1],248
same,inhibition,[1],0% (inactive)
same,inhibition of aggregation,[2],-1.4% (inactive)
same,nuclei count,[2],66.5%
same,inhibition,[3],18.6% (inactive)
same,nuclei count,[3],97.7%
same,fluorescence slope,[4],-0.548 (inactive)
same,NADPH fluorescence slope,[5],-1.8e-05 (inactive)
same,fluorescence slope,[6],0.0055 (inactive)
same,inhibition,[7],15.1% (inactive)
same,inhibition,[8],3.48% (inactive)
COc1ccccc1C(=O)N1CCCC(c2nc(-c3cc(OC)c(OC)c(OC)c3)no2)C1 (centres undefined),cell count,[1],307
same,inhibition,[1],0.5% (inactive)
same,inhibition of aggregation,[2],-0.4% (inactive)
same,nuclei count,[2],120%
same,inhibition,[3],19.1% (inactive)
same,nuclei count,[3],100%
same,fluorescence slope,[4],-0.474 (inactive)
same,NADPH fluorescence slope,[5],-3.6e-05 (inactive)
same,fluorescence slope,[6],0.0058 (inactive)
same,inhibition,[7],12.4% (inactive)
same,inhibition,[8],16.1% (inactive)
O=C(NCCN1CCOCC1)c1csc2c1CCCC2,cell count,[1],643
same,inhibition,[1],-24.5% (inactive)
same,inhibition of aggregation,[2],22.6% (inactive)
same,nuclei count,[2],109%
same,inhibition,[3],-109% (inactive)
same,nuclei count,[3],116%
same,fluorescence slope,[4],-0.257 (inactive)
same,NADPH fluorescence slope,[5],-1.1e-05 (inactive)
same,fluorescence slope,[6],0.0063 (inactive)
same,inhibition,[7],12.1% (inactive)
same,inhibition,[8],2.09% (inactive)
Cc1nc2ccc(S(=O)(=O)NCC(=O)O)cc2s1,cell count,[1],423
same,inhibition,[1],5.2% (inactive)
same,inhibition of aggregation,[2],-3% (inactive)
same,nuclei count,[2],110%
same,inhibition,[3],-56.1% (inactive)
same,nuclei count,[3],118%
same,fluorescence slope,[4],-0.45 (inactive)
same,NADPH fluorescence slope,[5],4.8e-05 (inactive)
same,fluorescence slope,[6],0.00579 (inactive)
same,inhibition,[7],-1.77% (inactive)
same,inhibition,[8],13% (inactive)
CNC(=O)Nc1cccc(C(F)(F)F)c1,cell count,[1],299
same,inhibition,[1],-3.3% (inactive)
same,inhibition of aggregation,[2],-31% (inactive)
same,nuclei count,[2],97.6%
same,inhibition,[3],-46.4% (inactive)
same,nuclei count,[3],130%
same,fluorescence slope,[4],-0.566 (inactive)
same,NADPH fluorescence slope,[5],-5.5e-05 (inactive)
same,fluorescence slope,[6],0.00624 (inactive)
same,inhibition,[7],0.0526% (inactive)
same,inhibition,[8],4.51% (inactive)
